According to paper PMC4232467 (Nature chemical biology, 2014):
Converted amounts (≈) assume the structure as drawn.

Experiments:
Experiment in all cases: Susceptibility testing
Assay type in all cases: cell-based
[1] = test system: Enterobacter cloacae (AmpC overproducer); settings: read-out: Minimum inhibitory concentrations (MICs; μg/mL) Enterobacter cloacae
How it was run: (§1)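 Broth susceptibility testing of clinical isolates resistant to third-generation cephalosporins, run and read per CLSI guidelines. […] Compounds were dissolved in DMSO and diluted into Mueller Hinton medium, with DMSO kept below 5%. Values are the average of three independent experiments.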

[2] = test system: Citrobacter freundii (AmpC overproducer); settings: read-out: Minimum inhibitory concentrations (MICs; μg/mL) Citrobacter freundii
How it was run: as §1

[3] = test system: Escherichia coli (TEM-3) ESBL producer; settings: read-out: Minimum inhibitory concentrations (MICs; μg/mL) Escherichia coli (TEM-3)
How it was run: as §1

[4] = test system: Escherichia coli (CTX-M-14) ESBL producer; settings: read-out: Minimum inhibitory concentrations (MICs; μg/mL) Escherichia coli (CTX-M-14)
How it was run: as §1

`CO/N=C(\C(=O)N[C@@H]1C(=O)N2C(C(=O)O)=C(COC(C)=O)CS[C@H]12)c1csc(N)n1` [Cefotaxime, cefotaxime] was tested, and the MIC [1] was 64 µg/mL (≈ 141 µM), the MIC [2] was 16 µg/mL (≈ 35.1 µM) and the MIC [3] was 8 µg/mL (≈ 17.6 µM). It also gave an MIC [4] of 256 µg/mL (≈ 562 µM).
